Measurements taken from ChEMBL document CHEMBL1129972 (J Med Chem, 1997).
Bridge positions count the residues as written; N and C are the ends. Square brackets hold non-standard residues; d marks the D form. Peptide text beside a SMILES is read from it. Pen = CC(C)(S)[C@H](N)C(=O)O; hCys = N[C@@H](CCS)C(=O)O

Tests used:
[1] = target: T1, Angiotensin II receptor (AT-1) type-1 (Rattus norvegicus, UniProt P29089+P25095); experiment: Inhibitory concentration against [125 I]Ang II binding to rat pituitary membranes Angiotensin II receptor type 1 without 0.2% bovine serum albumin
T1 sequence (P29089 whole entry): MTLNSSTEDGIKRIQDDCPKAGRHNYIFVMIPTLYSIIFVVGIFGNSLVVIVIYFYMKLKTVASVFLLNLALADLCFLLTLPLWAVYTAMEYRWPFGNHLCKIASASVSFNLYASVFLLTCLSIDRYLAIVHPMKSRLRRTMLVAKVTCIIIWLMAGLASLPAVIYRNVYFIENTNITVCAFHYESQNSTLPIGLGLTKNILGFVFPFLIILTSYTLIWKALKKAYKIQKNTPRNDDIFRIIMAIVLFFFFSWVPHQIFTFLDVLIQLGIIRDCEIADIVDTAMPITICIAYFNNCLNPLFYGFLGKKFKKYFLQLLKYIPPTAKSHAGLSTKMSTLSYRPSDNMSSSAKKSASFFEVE
T1 sequence (P25095 whole entry): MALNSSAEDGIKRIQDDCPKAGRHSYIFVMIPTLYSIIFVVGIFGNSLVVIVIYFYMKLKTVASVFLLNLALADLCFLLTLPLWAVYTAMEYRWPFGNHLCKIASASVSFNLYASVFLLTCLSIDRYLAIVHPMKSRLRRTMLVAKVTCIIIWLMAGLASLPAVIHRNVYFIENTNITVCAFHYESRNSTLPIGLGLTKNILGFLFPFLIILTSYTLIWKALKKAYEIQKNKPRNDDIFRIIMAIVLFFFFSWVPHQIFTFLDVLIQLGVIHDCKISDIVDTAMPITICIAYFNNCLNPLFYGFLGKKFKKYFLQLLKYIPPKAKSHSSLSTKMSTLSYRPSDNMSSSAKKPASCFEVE

Oryctolagus cuniculus [2] = species on record: Oryctolagus cuniculus; experiment: Concentration which produces 50% of maximal contractile response at rabbit aorta strips; format: functional
How it was run: (§1)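 Thoracic aortic rings (2 mm) from male New Zealand white rabbits (2.5–3.5 kg, pentobarbitone-anesthetized) in Krebs' bicarbonate buffer, 38.5 °C, pH 7.4, 95% O2/5% CO2; isometric tension, 2 g resting, ~90 min equilibration with one 300 nM Ang II challenge. Control cumulative Ang II curve (3×10^-10–10^-7 M), then cumulative test-compound curve 3×10^-10–10^-5 M; response as % of control Ang II maximum.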

[3] = target: T1, Angiotensin II receptor (AT-1) type-1; experiment: Inhibitory concentration against specific binding of [125 I]Ang II to rat pituitary membranes (Angiotensin II receptor, type 1) in presence of 0.2% bovine serum albumin; format: cell membranes, Membrane
Oryctolagus cuniculus [4] = species on record: Oryctolagus cuniculus; experiment: Contractile activity in isolated rabbit aortic rings; format: functional, Aorta; how it was run: as §1

| Compound | IC50 [1] [nM] | EC50 (Oryctolagus cuniculus [2]) [nM] | IC50 [3] [nM] | pD2 (Oryctolagus cuniculus [4]) |
| --- | --- | --- | --- | --- |
| CC[C@H](C)[C@@H](C(=O)N[C@@H](Cc1cnc[nH]1)C(=O)N1CCC[C@H]1C(=O)N[C@@H](Cc1ccccc1)C(=O)O)N1Cc2cc(NC(=O)[C@H](CCCN=C(N)N)NC(=O)[C@@H](N)CC(=O)O)ccc2[C@@H](Cc2ccc(O)cc2)C1=O | > 100000 | – | – | – |
| CC[C@H](C)[C@@H](C(=O)N[C@@H](Cc1c[nH]cn1)C(=O)N1CCC[C@H]1C(=O)N[C@@H](Cc1ccccc1)C(=O)O)N1CCC(CNC(=O)[C@H](CCCN=C(N)N)NC(=O)[C@@H](N)CC(=O)O)=C[C@H](Cc2ccc(O)cc2)C1=O | 2 | – | – | – |
| CC[C@H](C)[C@@H](C(=O)N[C@@H](Cc1c[nH]cn1)C(=O)N1CCC[C@H]1C(=O)N[C@@H](Cc1ccccc1)C(=O)O)N1Cc2cc(NC(=O)[C@H](CCCN=C(N)N)NC(=O)[C@@H](N)CC(=O)O)ccc2[C@H](Cc2ccc(O)cc2)C1=O | > 100000 | – | – | – |
| CC[C@H](C)[C@@H](C(=O)N[C@@H](Cc1c[nH]cn1)C(=O)N1CCC[C@H]1C(=O)N[C@@H](Cc1ccccc1)C(=O)O)N1CCC(CNC(=O)[C@H](CCCN=C(N)N)NC(=O)[C@@H](N)CC(=O)O)=C[C@@H](Cc2ccc(O)cc2)C1=O | 2.8 | 830 | – | – |
| NC(N)=NCCC[C@H](NC(=O)[C@@H](N)CC(=O)O)C(=O)N[C@H]1CSSC[C@@H](C(=O)N[C@@H](Cc2c[nH]cn2)C(=O)N2CCC[C@H]2C(=O)N[C@@H](Cc2ccccc2)C(=O)O)NC(=O)[C@H](Cc2ccc(O)cc2)NC1=O (H-DRCYCHPF-OH; disulfide 3-5) | 2.9 | – | 28 | – |
| CC1(C)SSC(C)(C)[C@@H](C(=O)N[C@@H](Cc2c[nH]cn2)C(=O)N2CCC[C@H]2C(=O)N[C@@H](Cc2ccccc2)C(=O)O)NC(=O)[C@H](Cc2ccc(O)cc2)NC(=O)[C@H]1NC(=O)[C@H](CCCN=C(N)N)NC(=O)[C@@H](N)CC(=O)O (H-DR[Pen]Y[Pen]HPF-OH; disulfide 3-5) | 0.9 | 217 | 3.8 | – |
| NC(N)=NCCC[C@H](NC(=O)[C@@H](N)CC(=O)O)C(=O)N[C@H]1CCSSCC[C@@H](C(=O)N[C@@H](Cc2c[nH]cn2)C(=O)N2CCC[C@H]2C(=O)N[C@@H](Cc2ccccc2)C(=O)O)NC(=O)[C@H](Cc2ccc(O)cc2)NC1=O (H-DR[hCys]Y[hCys]HPF-OH; disulfide 3-5) | 1.7 | – | 15.4 | 8.48 |
| CC[C@H](C)[C@H](NC(=O)[C@H](Cc1ccc(O)cc1)NC(=O)[C@@H](NC(=O)[C@H](CCCNC(=N)N)NC(=O)[C@@H](N)CC(=O)O)C(C)C)C(=O)N[C@@H](Cc1cnc[nH]1)C(=O)N1CCC[C@H]1C(=O)N[C@@H](Cc1ccccc1)C(=O)O [ANGIOTENSIN II] | – | 2.6 | – | – |
